Reference: ChEMBL document CHEMBL1137547, “Synthesis and antifungal activities of novel 2-aminotetralin derivatives” (2007)
In brackets after ≈: the same amount, converted by molar mass.

Experiments:
Type in all cases: functional
[1] = test system: Candida parapsilosis; assay: Antifungal activity against Candida parapsilosis after 24 hrs; conditions: Lodderomyces parapsilosis
In short: (§1)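 Candida yeasts were tested by NCCLS microdilution in RPMI 1640 buffered with 0.165 M MOPS and incubated at 35 °C. Compounds were dissolved in DMSO and serially diluted in medium. Isolates came from ATCC or the clinic. The MIC was read at 24 h as the lowest concentration achieving ≥80% growth inhibition versus the control.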

[2] = test system: Cryptococcus neoformans; assay: Antifungal activity against Cryptococcus neoformans after 72 hrs
In short: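 Cryptococcus neoformans was tested by NCCLS serial dilution in MOPS-buffered (0.165 M) RPMI 1640 at 35 °C. Compounds were dissolved in DMSO and diluted in medium. The MIC was read at 72 h as the lowest concentration giving turbidity inhibition of ≥80% relative to the growth control.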

[3] = test system: Microsporum; assay: Antifungal activity against Microsporum gypseum
In short: (§2)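 Dermatophytes were tested by NCCLS serial dilution in RPMI 1640 with 0.165 M MOPS and incubated at 28 °C. Compounds were dissolved in DMSO and diluted in medium. Strains came from ATCC or clinical isolates. The MIC was read at 7 d as the lowest concentration reducing turbidity by ≥80% relative to the drug-free control.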

[4] = test system: Candida albicans; assay: Antifungal activity against Candida albicans after 24 hrs; in short: as §1
[5] = test system: Trichophyton rubrum; assay: Antifungal activity against Trichophyton rubrum; in short: as §2
[6] = test system: Aspergillus fumigatus; assay: Antifungal activity against Aspergillus fumigatus
In short: (§3)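 NCCLS broth serial dilution in RPMI 1640 buffered with 0.165 M MOPS. Compounds were dissolved in DMSO and serially diluted in medium. Strains came from ATCC or clinical isolates. The growth MIC for filamentous fungi was read at 7 d, taken as the lowest concentration giving ≥80% turbidity inhibition versus the growth control.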

[7] = test system: Fonsecaea compacta; assay: Antifungal activity against Fonsecaea compacta; in short: as §3

Structure (SMILES)	MIC [1]	MIC [2]	MIC [3]	MIC [4]	MIC [5]	MIC [6]	MIC [7]
Oc1cccc2c1CC(NCc1ccccc1)CC2 (centres undefined)	> 64 µM	> 64 µM	32 µM (≈ 8.11 µg/mL)	64 µM (≈ 16.2 µg/mL)	0.5 µM (≈ 0.127 µg/mL)	> 64 µM	32 µM (≈ 8.11 µg/mL)
CCCCCCCCCCCCCCCCCCNC1CCc2c(cccc2OC)C1 (centres undefined)	> 64 µM	> 64 µM	16 µM (≈ 6.88 µg/mL)	> 64 µM	32 µM (≈ 13.8 µg/mL)	> 64 µM	64 µM (≈ 27.5 µg/mL)
CCCCCCCCCCCCCCCCCCNC1CCc2cc(OC)ccc2C1 (centres undefined)	> 64 µM	> 64 µM	> 64 µM	64 µM (≈ 27.5 µg/mL)	8 µM (≈ 3.44 µg/mL)	> 64 µM	> 64 µM
CCCCCCCCCCCCCCCCCCNC1CCc2ccc(OC)cc2C1 (centres undefined)	> 64 µM	> 64 µM	64 µM (≈ 27.5 µg/mL)	> 64 µM	8 µM (≈ 3.44 µg/mL)	> 64 µM	> 64 µM
CCCCCCCCCCCCCCCCCCNC1CCc2cccc(OC)c2C1 (centres undefined)	> 64 µM	64 µM (≈ 27.5 µg/mL)	64 µM (≈ 27.5 µg/mL)	> 64 µM	2 µM (≈ 0.859 µg/mL)	> 64 µM	> 64 µM
CCCCCCCCCCCCCCCCCCNC1CCc2c(O)cccc2C1 (centres undefined)	> 64 µM	> 64 µM	> 64 µM	64 µM (≈ 26.6 µg/mL)	16 µM (≈ 6.65 µg/mL)	> 64 µM	> 64 µM
CCCCCCCCCCCCCCCCCCNC1CCc2cc(O)ccc2C1 (centres undefined)	> 64 µM	> 64 µM	64 µM (≈ 26.6 µg/mL)	32 µM (≈ 13.3 µg/mL)	8 µM (≈ 3.33 µg/mL)	> 64 µM	> 64 µM
CCCCCCCCCCCCCCCCCCNC1CCc2ccc(O)cc2C1 (centres undefined)	> 64 µM	> 64 µM	> 64 µM	16 µM (≈ 6.65 µg/mL)	2 µM (≈ 0.831 µg/mL)	> 64 µM	64 µM (≈ 26.6 µg/mL)
Oc1ccc2c(c1)CCC(NCc1ccccc1)C2 (centres undefined)	> 64 µM	> 64 µM	> 64 µM	64 µM (≈ 16.2 µg/mL)	8 µM (≈ 2.03 µg/mL)	> 64 µM	> 64 µM
Oc1cccc2c1CCC(Nc1ccccc1)C2 (centres undefined)	> 64 µM	> 64 µM	> 64 µM	> 64 µM	8 µM (≈ 1.91 µg/mL)	> 64 µM	> 64 µM
COc1cccc2c1CC(NCc1ccccc1)CC2 (centres undefined)	> 64 µM	> 64 µM	4 µM (≈ 1.07 µg/mL)	> 64 µM	32 µM (≈ 8.56 µg/mL)	> 64 µM	> 64 µM
Oc1cccc2c1CCC(NCc1ccccc1)C2 (centres undefined)	> 64 µM	> 64 µM	> 64 µM	64 µM (≈ 16.2 µg/mL)	0.125 µM (≈ 0.0317 µg/mL)	> 64 µM	> 64 µM
COc1ccc(NC2CCc3cccc(OC)c3C2)cc1 (centres undefined)	> 64 µM	> 64 µM	16 µM (≈ 4.53 µg/mL)	> 64 µM	32 µM (≈ 9.07 µg/mL)	> 64 µM	> 64 µM
COc1cccc2c1CCC(Nc1ccccc1)C2 (centres undefined)	> 64 µM	> 64 µM	32 µM (≈ 8.11 µg/mL)	> 64 µM	2 µM (≈ 0.507 µg/mL)	> 64 µM	> 64 µM
COc1ccc2c(c1)CCC(Nc1ccccc1)C2 (centres undefined)	> 64 µM	> 64 µM	32 µM (≈ 8.11 µg/mL)	> 64 µM	0.5 µM (≈ 0.127 µg/mL)	> 64 µM	> 64 µM
COc1ccc(NC2CCc3ccc(O)cc3C2)cc1 (centres undefined)	64 µM (≈ 17.2 µg/mL)	> 64 µM	32 µM (≈ 8.62 µg/mL)	> 64 µM	0.5 µM (≈ 0.135 µg/mL)	> 64 µM	> 64 µM
COc1ccc2c(c1)CC(Nc1ccccc1)CC2 (centres undefined)	> 64 µM	64 µM (≈ 16.2 µg/mL)	64 µM (≈ 16.2 µg/mL)	> 64 µM	4 µM (≈ 1.01 µg/mL)	> 64 µM	> 64 µM
Oc1cccc2c1CC(Nc1ccccc1)CC2 (centres undefined)	> 64 µM	32 µM (≈ 7.66 µg/mL)	32 µM (≈ 7.66 µg/mL)	> 64 µM	4 µM (≈ 0.957 µg/mL)	> 64 µM	64 µM (≈ 15.3 µg/mL)
CCCCCCCCCCCCCCNC1CCc2ccc(OC)cc2C1 (centres undefined)	> 64 µM	16 µM (≈ 5.98 µg/mL)	4 µM (≈ 1.49 µg/mL)	4 µM (≈ 1.49 µg/mL)	0.0625 µM (≈ 0.0234 µg/mL)	> 64 µM	64 µM (≈ 23.9 µg/mL)
CCCCCCCCCCCCCCNC1CCc2cccc(OC)c2C1 (centres undefined)	16 µM (≈ 5.98 µg/mL)	32 µM (≈ 12 µg/mL)	2 µM (≈ 0.747 µg/mL)	4 µM (≈ 1.49 µg/mL)	0.5 µM (≈ 0.187 µg/mL)	> 64 µM	32 µM (≈ 12 µg/mL)
COc1ccc2c(c1)CCC(Nc1ccc(Cl)cc1)C2 (centres undefined)	> 64 µM	> 64 µM	16 µM (≈ 4.6 µg/mL)	> 64 µM	1 µM (≈ 0.288 µg/mL)	> 64 µM	> 64 µM

Structure (SMILES)	MIC [1]	MIC [2]	MIC [3]	MIC [4]	MIC [5]	MIC [6]	MIC [7]
COc1cccc2c1CC(Nc1ccccc1)CC2 (centres undefined)	> 64 µM	> 64 µM	32 µM (≈ 8.11 µg/mL)	> 64 µM	4 µM (≈ 1.01 µg/mL)	> 64 µM	> 64 µM
CCCCCCCCCCCCCCNC1CCc2c(O)cccc2C1 (centres undefined)	> 64 µM	8 µM (≈ 2.88 µg/mL)	4 µM (≈ 1.44 µg/mL)	8 µM (≈ 2.88 µg/mL)	0.5 µM (≈ 0.18 µg/mL)	> 64 µM	> 64 µM
CCCCCCCCCCCCCCNC1CCc2cc(O)ccc2C1 (centres undefined)	32 µM (≈ 11.5 µg/mL)	> 4 µM	2 µM (≈ 0.719 µg/mL)	2 µM (≈ 0.719 µg/mL)	0.5 µM (≈ 0.18 µg/mL)	> 64 µM	> 64 µM
Oc1ccc2c(c1)CC(Nc1ccccc1)CC2 (centres undefined)	> 64 µM	16 µM (≈ 3.83 µg/mL)	16 µM (≈ 3.83 µg/mL)	32 µM (≈ 7.66 µg/mL)	8 µM (≈ 1.91 µg/mL)	> 64 µM	32 µM (≈ 7.66 µg/mL)
COc1ccc2c(c1)CCC(NCc1ccccc1)C2 (centres undefined)	> 64 µM	> 64 µM	> 64 µM	30 µM (≈ 8.02 µg/mL)	16 µM (≈ 4.28 µg/mL)	> 64 µM	> 64 µM
COc1ccc(NC2CCc3cccc(O)c3C2)cc1 (centres undefined)	> 64 µM	> 64 µM	16 µM (≈ 4.31 µg/mL)	> 64 µM	2 µM (≈ 0.539 µg/mL)	> 64 µM	> 64 µM
COc1ccc2c(c1)CC(NCc1ccccc1)CC2 (centres undefined)	> 64 µM	> 64 µM	> 64 µM	64 µM (≈ 17.1 µg/mL)	4 µM (≈ 1.07 µg/mL)	> 64 µM	> 64 µM
Oc1ccc2c(c1)CC(NCc1ccccc1)CC2 (centres undefined)	> 64 µM	> 64 µM	> 64 µM	64 µM (≈ 16.2 µg/mL)	16 µM (≈ 4.05 µg/mL)	> 64 µM	> 64 µM
COc1ccc(NC2CCc3cc(OC)ccc3C2)cc1 (centres undefined)	> 64 µM	> 64 µM	8 µM (≈ 2.27 µg/mL)	> 64 µM	8 µM (≈ 2.27 µg/mL)	> 64 µM	> 64 µM
CCCCCCCCCCCCCCNC1CCc2ccc(O)cc2C1 (centres undefined)	4 µM (≈ 1.44 µg/mL)	8 µM (≈ 2.88 µg/mL)	4 µM (≈ 1.44 µg/mL)	4 µM (≈ 1.44 µg/mL)	0.5 µM (≈ 0.18 µg/mL)	> 64 µM	8 µM (≈ 2.88 µg/mL)
COc1ccc(NC2CCc3c(O)cccc3C2)cc1 (centres undefined)	32 µM (≈ 8.62 µg/mL)	> 64 µM	16 µM (≈ 4.31 µg/mL)	> 64 µM	0.25 µM (≈ 0.0673 µg/mL)	> 64 µM	> 64 µM
COc1ccc(NC2CCc3cc(O)ccc3C2)cc1 (centres undefined)	64 µM (≈ 17.2 µg/mL)	64 µM (≈ 17.2 µg/mL)	16 µM (≈ 4.31 µg/mL)	> 64 µM	0.5 µM (≈ 0.135 µg/mL)	> 64 µM	> 64 µM
COc1ccc2c(c1)CC(Nc1ccc(Cl)cc1)CC2 (centres undefined)	> 64 µM	> 64 µM	16 µM (≈ 4.6 µg/mL)	> 64 µM	16 µM (≈ 4.6 µg/mL)	> 64 µM	> 64 µM
CCCCCCCCCCCCCCNC1CCc2cc(OC)ccc2C1 (centres undefined)	> 64 µM	64 µM (≈ 23.9 µg/mL)	> 64 µM	32 µM (≈ 12 µg/mL)	16 µM (≈ 5.98 µg/mL)	> 64 µM	> 64 µM
Oc1ccc2c(c1)CCC(Nc1ccccc1)C2 (centres undefined)	64 µM (≈ 15.3 µg/mL)	64 µM (≈ 15.3 µg/mL)	32 µM (≈ 7.66 µg/mL)	64 µM (≈ 15.3 µg/mL)	8 µM (≈ 1.91 µg/mL)	> 64 µM	64 µM (≈ 15.3 µg/mL)
COc1ccc(NC2CCc3ccc(OC)cc3C2)cc1 (centres undefined)	> 64 µM	> 64 µM	16 µM (≈ 4.53 µg/mL)	> 64 µM	0.5 µM (≈ 0.142 µg/mL)	> 64 µM	64 µM (≈ 18.1 µg/mL)
CCCCCCCCCCCCCCCCCCNC1CCc2cccc(O)c2C1 (centres undefined)	> 64 µM	> 64 µM	> 64 µM	> 64 µM	2 µM (≈ 0.831 µg/mL)	> 64 µM	64 µM (≈ 26.6 µg/mL)
COc1ccc(NC2CCc3c(cccc3OC)C2)cc1 (centres undefined)	> 64 µM	> 64 µM	8 µM (≈ 2.27 µg/mL)	> 64 µM	2 µM (≈ 0.567 µg/mL)	> 64 µM	> 64 µM
CCCCCCCCCCCCCCNC1CCc2cccc(O)c2C1 (centres undefined)	64 µM (≈ 23 µg/mL)	32 µM (≈ 11.5 µg/mL)	4 µM (≈ 1.44 µg/mL)	16 µM (≈ 5.75 µg/mL)	0.125 µM (≈ 0.0449 µg/mL)	16 µM (≈ 5.75 µg/mL)	16 µM (≈ 5.75 µg/mL)
COc1cccc2c1CCC(Nc1ccc(Cl)cc1)C2 (centres undefined)	> 64 µM	> 64 µM	16 µM (≈ 4.6 µg/mL)	> 64 µM	2 µM (≈ 0.576 µg/mL)	> 64 µM	> 64 µM
COc1cccc2c1CCC(NCc1ccccc1)C2 (centres undefined)	> 64 µM	64 µM (≈ 17.1 µg/mL)	64 µM (≈ 17.1 µg/mL)	32 µM (≈ 8.56 µg/mL)	16 µM (≈ 4.28 µg/mL)	> 64 µM	32 µM (≈ 8.56 µg/mL)
